Results from ChEMBL document CHEMBL1938286, “A concise synthesis of viscolin, and its anti-inflammatory effects through the suppression of iNOS, COX-2, ERK phosphorylation and proinflammatory cytokines expressions” (Eur J Med Chem, 2012).
≈ marks a conversion by molar mass, not a printed value. Calls of active or inactive are those of the source. No cut-off for these calls is given here.

Experiments:
Mus musculus [1] = assay: Antioxidant activity in carrageenan-stimulated ICR mouse assessed as increase in CAT activity at 4 mg/kg, ip measured after 5 hrs; format: functional; details: route intraperitoneal
Procedure, shortened: (§1)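 Male ICR mice (n = 6 per group) received the drug 30 min before intraplantar carrageenan, and paw tissue was taken at the 5th hr. Total SOD was measured by inhibition of cytochrome c reduction, CAT by Aebi's method, and cytosolic GPx by Paglia–Valentine. Activities are in U/mg protein, given as mean ± SEM.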

[2] = Antiinflammatory activity in human neutrophils assessed as inhibition of fMLP/CB-induced elastase release; format: functional, cell-based; details: Neutrophil
Mus musculus [3] = assay: Antioxidant activity in carrageenan-stimulated ICR mouse assessed as increase in SOD activity at 2 mg/kg, ip measured after 5 hrs; format: functional; details: route intraperitoneal; procedure, shortened: as §1
[4] = target: Mitogen-activated protein kinase 1 and 3 (ERK2 and ERK1) (Mus musculus) (UniProt P63085+Q63844); assay: Inhibition of Erk1/2 phosphorylation in LPS-stimulated mouse RAW264.7 cells at 5 to 20 uM after 30 mins by Western blot analysis; format: cell-based
Chain of Mitogen-activated protein kinase 1 and 3 (ERK2 and ERK1) (Mus musculus) (P63085 whole entry, looked up): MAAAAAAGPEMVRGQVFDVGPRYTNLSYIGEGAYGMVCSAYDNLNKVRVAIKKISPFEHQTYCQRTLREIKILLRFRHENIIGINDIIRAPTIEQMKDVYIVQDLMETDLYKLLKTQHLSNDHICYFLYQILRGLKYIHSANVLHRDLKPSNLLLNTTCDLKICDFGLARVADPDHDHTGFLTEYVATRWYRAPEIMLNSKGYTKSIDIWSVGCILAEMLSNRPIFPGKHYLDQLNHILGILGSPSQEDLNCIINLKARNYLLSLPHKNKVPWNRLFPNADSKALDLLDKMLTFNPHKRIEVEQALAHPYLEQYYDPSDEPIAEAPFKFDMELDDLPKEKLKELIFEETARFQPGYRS
Chain of Mitogen-activated protein kinase 1 and 3 (ERK2 and ERK1) (Mus musculus) (Q63844 whole entry, looked up): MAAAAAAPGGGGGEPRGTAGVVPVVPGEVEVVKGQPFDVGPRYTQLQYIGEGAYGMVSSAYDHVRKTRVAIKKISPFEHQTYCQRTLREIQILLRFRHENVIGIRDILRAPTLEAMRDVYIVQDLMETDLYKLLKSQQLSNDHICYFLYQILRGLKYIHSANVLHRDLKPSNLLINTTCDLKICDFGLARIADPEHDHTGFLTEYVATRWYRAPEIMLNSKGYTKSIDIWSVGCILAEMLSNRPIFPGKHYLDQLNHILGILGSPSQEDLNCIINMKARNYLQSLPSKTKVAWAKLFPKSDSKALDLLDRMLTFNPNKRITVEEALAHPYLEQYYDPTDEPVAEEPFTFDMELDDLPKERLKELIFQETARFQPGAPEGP
Procedure, shortened: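 RAW 264.7 cells were pretreated with test agent, then stimulated with LPS for 30 min. Phospho-ERK, phospho-JNK and phospho-p38 were assessed by Western blot: RIPA lysates, 30 µg protein, SDS-PAGE, PVDF, primary antibody overnight at 4 °C, HRP secondary and ECL detection.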

Mus musculus [5] = assay: Antioxidant activity in carrageenan-stimulated ICR mouse assessed as increase in GPx activity at 2 mg/kg, ip measured after 5 hrs; format: functional; details: route intraperitoneal; procedure, shortened: as §1
RAW264.7 [6] = assay: Antiinflammatory activity in LPS-stimulated mouse RAW264.7 cells assessed as inhibition of COX-2 protein expression after 24 hrs by Western blot analysis; format: functional, cell-based
RAW264.7 [7] = assay: Antiinflammatory activity in mouse RAW264.7 cells assessed as inhibition of LPS-induced PGE2 production administered 1 hr before LPS challenge measured after 24 hrs by ELISA
Mus musculus [8] = assay: Down regulation of COX-2 protein expression in carrageenan-stimulated ICR mouse at 8 mg/kg, ip measured after 5 hrs by Western blot analysis; format: functional; details: route intraperitoneal
Procedure, shortened: (§2)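 Male ICR mice (18–25 g, n = 6 per group) received intraplantar carrageenan. Paw tissue was taken 5 h after carrageenan. Lysates were made in RIPA buffer and 30 µg protein run on SDS-PAGE/PVDF immunoblot with ECL detection. Band intensities were quantified relative to the carrageenan-alone group across three independent experiments.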

Mus musculus [9] = assay: Antioxidant activity in carrageenan-stimulated ICR mouse assessed as increase in CAT activity at 8 mg/kg, ip measured after 5 hrs; format: functional; details: route intraperitoneal; procedure, shortened: as §1
Mus musculus [10] = assay: Down regulation of iNOS protein expression in carrageenan-stimulated ICR mouse at 8 mg/kg, ip measured after 5 hrs by Western blot analysis; format: functional; details: route intraperitoneal; procedure, shortened: as §2
Mus musculus [11] = assay: Antioxidant activity in carrageenan-stimulated ICR mouse assessed as increase in GPx activity at 8 mg/kg, ip measured after 5 hrs; format: functional; details: route intraperitoneal; procedure, shortened: as §1
RAW264.7 [12] = assay: Down regulation of COX-2 protein expression in LPS-stimulated mouse RAW264.7 cells at 20 uM after 24 hrs by Western blot analysis; format: functional
Procedure, shortened: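 RAW 264.7 cells were pretreated with test agent for 1 h, then stimulated with 100 ng/mL LPS for 24 h. Lysates were made in RIPA buffer and 30 µg protein resolved by SDS-PAGE, blotted to PVDF and blocked with 1% BSA. Primary antibody ran overnight at 4 °C, HRP secondary 1 h at 37 °C. Detection was by ECL, with band intensity expressed relative to control.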

Mus musculus [13] = assay: Antiinflammatory activity in ICR mouse assessed as decrease in carrageenan-induced serum TNFalpha level at 4 mg/kg, ip; format: functional, organism-based; parameters: dose 4 mg/kg
Procedure, shortened: (§3)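 Male ICR mice (18–25 g, n = 6 per group). Carrageenan was injected intraplantar into the paw, with drug given 30 min beforehand. Serum was collected at the 5th hr. Nitrite was measured colorimetrically by Griess reaction, and TNF-α by commercial ELISA. Data are mean ± SEM.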

RAW264.7 [14] = assay: Antiinflammatory activity in mouse RAW264.7 cells assessed as inhibition of LPS-induced TNFalpha production at 20 uM administered 1 hr before LPS challenge measured after 24 hrs by ELISA
RAW264.7 [15] = assay: Cytotoxicity against mouse RAW264.7 cells after 24 hrs by MTT assay; format: cell-based; details: raw264.7, 24 h
Procedure, shortened: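 RAW 264.7 cells (2 × 10⁵, DMEM + 10% FBS, grown 1 day to near confluence) exposed to test agent with 100 ng/mL LPS for 24 h. After two DPBS washes, 0.5 mg/mL MTT was added for 2 h at 37 °C. Formazan was dissolved in DMSO for 30 min and absorbance read at 570 nm.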

Mus musculus [16] = assay: Antiinflammatory activity in carrageenan-stimulated ICR mouse assessed as effect on connective tissue damage at 8 mg/kg, ip measured after 5 hrs; format: functional, organism-based; parameters: dose 8 mg/kg
Procedure, shortened: (§4)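 Male ICR mice were dosed 30 min before intraplantar carrageenan, and paw biopsies were taken 5 h later. Tissue was fixed in Dietric solution for 1 week at room temperature, dehydrated in graded ethanol and paraffin-embedded. 7-thickness sections were stained with hematoxylin–eosin or Van Gieson and examined by light microscopy.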

RAW264.7 [17] = assay: Antiinflammatory activity in mouse RAW264.7 cells assessed as inhibition of LPS-induced NO production at 10 uM administered 1 hr before LPS challenge measured after 24 hrs by Griess method; format: functional, cell-based
[18] = Antioxidant activity in human neutrophils assessed as inhibition of fMLP/CB-induced superoxide anion generation; format: functional, cell-based; details: Neutrophil
Mus musculus [19] = assay: Antioxidant activity in carrageenan-stimulated ICR mouse assessed as increase in SOD activity at 4 mg/kg, ip measured after 5 hrs; format: functional; details: route intraperitoneal; procedure, shortened: as §1
Mus musculus [20] = assay: Antiinflammatory activity in carrageenan-stimulated ICR mouse assessed as decrease in intercellular spaces at 8 mg/kg, ip measured after 5 hrs; format: functional, organism-based; parameters: dose 8 mg/kg; procedure, shortened: as §4
RAW264.7 [21] = assay: Antiinflammatory activity in mouse RAW264.7 cells assessed as inhibition of LPS-induced NO production administered 1 hr before LPS challenge measured after 24 hrs by Griess method; format: functional, cell-based
Mus musculus [22] = assay: Antiinflammatory activity in ICR mouse assessed as inhibition of carrageenan-induced hind paw edema at 8 mg/kg, ip measured after 4 hrs; format: functional, organism-based; parameters: dose 8 mg/kg
Mus musculus [23] = assay: Antiinflammatory activity in ICR mouse assessed as decrease in carrageenan-induced serum TNFalpha level at 2 mg/kg, ip; format: functional, organism-based; parameters: dose 2 mg/kg; procedure, shortened: as §3
Mus musculus [24] = assay: Antiinflammatory activity in carrageenan-stimulated ICR mouse assessed as vascular localization of inflammatory cells at 8 mg/kg, ip measured after 5 hrs; format: functional, organism-based; parameters: dose 8 mg/kg; procedure, shortened: as §4
Mus musculus [25] = assay: Antiinflammatory activity in carrageenan-stimulated ICR mouse assessed as decrease in number of inflammatory cells at 8 mg/kg, ip measured after 5 hrs; format: functional, organism-based; parameters: dose 8 mg/kg; procedure, shortened: as §4

Q: Which Activity (Mus musculus [1]) does the source give for `COc1cc(CCCc2c(OC)cc(O)c(OC)c2OC)ccc1O` [VISCOLIN] here?
A: 4.28 U/mg

Q: And the IC50 [2]?
A: 4.93 µg/mL (≈ 14.2 µM)

Q: What about the Activity (Mus musculus [3]) of the same compound?
A: 2.45 U/mg

Q: What about the inhibition [4] of the same compound?
A: Active

Q: What about the Activity (Mus musculus [5]) of the same compound?
A: 8.64 U/mg

Q: And the Activity (RAW264.7 [6])?
A: Dose-dependent effect

Q: And the IC50 (RAW264.7 [7])?
A: 14.4 µM

Q: What about the Activity (Mus musculus [8]) of the same compound?
A: 76.2%

Q: What about the Activity (Mus musculus [9]) of the same compound?
A: 4.98 U/mg

Q: What about the Activity (Mus musculus [10]) of the same compound?
A: 63.6%

Q: What about the Activity (Mus musculus [11]) of the same compound?
A: 11.54 U/mg

Q: And the Activity (RAW264.7 [12])?
A: 70.6%

Q: And the Activity (Mus musculus [13])?
A: Active

Q: And the Activity (RAW264.7 [14])?
A: Active

Q: And the Activity (RAW264.7 [15])?
A: Non-toxic

Q: And the Activity (Mus musculus [16])?
A: Active

Q: What about the Activity (RAW264.7 [17]) of the same compound?
A: Active

Q: And the IC50 [18]?
A: 0.58 µg/mL (≈ 1.66 µM)

Q: And the Activity (Mus musculus [19])?
A: 3.46 U/mg

Q: And the Activity (Mus musculus [20])?
A: Active

Q: And the Activity (RAW264.7 [21])?
A: Dose-dependent effect

Q: And the IC50 (RAW264.7 [21])?
A: 17.8 µM

Q: What about the Activity (Mus musculus [22]) of the same compound?
A: Active

Q: What about the Activity (Mus musculus [23]) of the same compound?
A: Active

Q: What about the Activity (Mus musculus [24]) of the same compound?
A: Active

Q: What about the Activity (Mus musculus [25]) of the same compound?
A: Active
